In PMC2212508 (The Journal of Experimental Medicine, 1998):
Where two headings read alike, the source gives them in different places.

Columns and labels:
Format in all cases: cell-based
[1] = target: KV (Kv1.3), human T cells (Homo sapiens, UniProt P22001); assay: whole-cell patch clamp, peak KV current
Summary of the method: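 Peripheral T cells came from healthy donors' venous blood by Ficoll-Hypaque. Recording was whole-cell at 20–25°C in Ringer, with a 160 mM K+ aspartate/10 mM EGTA pipette (pH 7.2). Pulses of 200 ms went from −80 to +30 mV every 30 s. Each steroid was bath-applied at 60 μM. Percent inhibition of peak KV current is mean ± SD, ≥3 experiments.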

[2] = target: KCa (hKCa4), activated human T cells (Homo sapiens, UniProt O15554); assay: whole-cell patch clamp, KCa slope conductance near -80 mV
Sequence of KCa (hKCa4), activated human T cells (O15554 whole entry): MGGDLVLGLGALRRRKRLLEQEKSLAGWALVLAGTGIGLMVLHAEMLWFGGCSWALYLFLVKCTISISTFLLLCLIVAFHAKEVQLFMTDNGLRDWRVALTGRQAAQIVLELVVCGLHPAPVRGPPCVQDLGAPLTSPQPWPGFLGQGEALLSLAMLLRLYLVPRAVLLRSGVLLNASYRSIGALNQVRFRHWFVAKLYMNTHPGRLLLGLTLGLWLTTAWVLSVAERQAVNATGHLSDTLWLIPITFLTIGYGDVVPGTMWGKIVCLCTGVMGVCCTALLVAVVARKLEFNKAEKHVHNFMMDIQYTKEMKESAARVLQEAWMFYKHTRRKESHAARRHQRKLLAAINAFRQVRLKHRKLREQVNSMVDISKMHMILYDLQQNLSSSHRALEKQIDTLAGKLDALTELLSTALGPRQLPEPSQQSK
Summary of the method: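 Human T-cell blasts were made from Ficoll-isolated blood T cells with 10 μg/ml PHA. KCa was opened by dialysis with a pipette of 140 mM K+ aspartate, 7.8 mM CaCl2 and 10 mM EGTA (nominal 1 μM free Ca2+, pH 7.2). Ramps of 200 ms went from −120 to +50 mV every 30 s. Each compound was applied at 60 μM. Slope-conductance inhibition near −80 mV is mean ± SD, ≥3 experiments.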

Kv3.1 = target: T1, Kv3.1 (Mus musculus, UniProt P15388); assay: whole-cell patch clamp; conditions: read-out: % inhibition at 30 μM
T1 sequence (P15388 1-511): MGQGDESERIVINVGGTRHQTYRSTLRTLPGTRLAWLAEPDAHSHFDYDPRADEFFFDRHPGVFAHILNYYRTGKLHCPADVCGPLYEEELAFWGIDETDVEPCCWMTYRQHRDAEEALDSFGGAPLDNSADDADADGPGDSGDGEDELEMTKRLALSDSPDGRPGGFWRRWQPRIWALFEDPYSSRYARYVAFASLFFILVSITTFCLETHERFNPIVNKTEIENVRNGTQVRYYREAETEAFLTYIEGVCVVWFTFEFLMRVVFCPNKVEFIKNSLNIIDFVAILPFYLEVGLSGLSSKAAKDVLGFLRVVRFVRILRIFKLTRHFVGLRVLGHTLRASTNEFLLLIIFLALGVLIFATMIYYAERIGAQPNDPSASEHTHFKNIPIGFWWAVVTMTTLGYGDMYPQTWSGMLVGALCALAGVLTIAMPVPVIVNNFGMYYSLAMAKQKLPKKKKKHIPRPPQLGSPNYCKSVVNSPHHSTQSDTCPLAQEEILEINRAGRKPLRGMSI
Summary of the method: (§1)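 Cell lines stably expressing each cloned KV channel, cultured in RPMI 1640 with 10% heat-inactivated FBS at 37°C and 5% CO2. Whole-cell currents were recorded at 20–25°C in mammalian Ringer. The pipette held 160 mM K+ aspartate, 10 mM EGTA, pH 7.2. Steps of 200 ms went from −80 to +30 mV every 30 s. Test compound was bath-applied at 30 μM. Inhibition of peak current is mean ± SD from ≥3 experiments.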

Kv1.4 = assay: whole-cell patch clamp; conditions: LTK cells; depolarizing pulses to +30 mV
Summary of the method: as §1

Kv1.3 (cloned) = Kv1.3 (cloned) (Mus musculus, UniProt P16390); assay: whole-cell patch clamp; conditions: read-out: % inhibition at 30 μM
Sequence of Kv1.3 (cloned) (P16390 whole entry): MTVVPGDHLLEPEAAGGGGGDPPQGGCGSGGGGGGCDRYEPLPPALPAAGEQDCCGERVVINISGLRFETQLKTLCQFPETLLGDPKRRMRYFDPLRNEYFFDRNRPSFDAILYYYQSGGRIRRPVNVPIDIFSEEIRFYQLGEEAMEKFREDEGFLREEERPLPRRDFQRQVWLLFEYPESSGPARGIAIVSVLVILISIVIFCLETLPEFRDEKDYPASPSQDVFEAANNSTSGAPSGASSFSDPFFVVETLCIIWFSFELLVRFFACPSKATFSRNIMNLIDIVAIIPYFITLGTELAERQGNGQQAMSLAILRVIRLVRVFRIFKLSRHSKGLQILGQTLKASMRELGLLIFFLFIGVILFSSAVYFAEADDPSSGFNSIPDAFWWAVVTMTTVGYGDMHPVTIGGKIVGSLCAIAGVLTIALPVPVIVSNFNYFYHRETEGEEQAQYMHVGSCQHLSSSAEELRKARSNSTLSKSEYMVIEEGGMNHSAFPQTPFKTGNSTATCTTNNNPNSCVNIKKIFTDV
Summary of the method: as §1

hSKM1 = hSKM1 (Homo sapiens, UniProt P35499); assay: whole-cell patch clamp, peak Na+ current; conditions: read-out: % inhibition at 30 μM
Sequence of hSKM1 (P35499 whole entry): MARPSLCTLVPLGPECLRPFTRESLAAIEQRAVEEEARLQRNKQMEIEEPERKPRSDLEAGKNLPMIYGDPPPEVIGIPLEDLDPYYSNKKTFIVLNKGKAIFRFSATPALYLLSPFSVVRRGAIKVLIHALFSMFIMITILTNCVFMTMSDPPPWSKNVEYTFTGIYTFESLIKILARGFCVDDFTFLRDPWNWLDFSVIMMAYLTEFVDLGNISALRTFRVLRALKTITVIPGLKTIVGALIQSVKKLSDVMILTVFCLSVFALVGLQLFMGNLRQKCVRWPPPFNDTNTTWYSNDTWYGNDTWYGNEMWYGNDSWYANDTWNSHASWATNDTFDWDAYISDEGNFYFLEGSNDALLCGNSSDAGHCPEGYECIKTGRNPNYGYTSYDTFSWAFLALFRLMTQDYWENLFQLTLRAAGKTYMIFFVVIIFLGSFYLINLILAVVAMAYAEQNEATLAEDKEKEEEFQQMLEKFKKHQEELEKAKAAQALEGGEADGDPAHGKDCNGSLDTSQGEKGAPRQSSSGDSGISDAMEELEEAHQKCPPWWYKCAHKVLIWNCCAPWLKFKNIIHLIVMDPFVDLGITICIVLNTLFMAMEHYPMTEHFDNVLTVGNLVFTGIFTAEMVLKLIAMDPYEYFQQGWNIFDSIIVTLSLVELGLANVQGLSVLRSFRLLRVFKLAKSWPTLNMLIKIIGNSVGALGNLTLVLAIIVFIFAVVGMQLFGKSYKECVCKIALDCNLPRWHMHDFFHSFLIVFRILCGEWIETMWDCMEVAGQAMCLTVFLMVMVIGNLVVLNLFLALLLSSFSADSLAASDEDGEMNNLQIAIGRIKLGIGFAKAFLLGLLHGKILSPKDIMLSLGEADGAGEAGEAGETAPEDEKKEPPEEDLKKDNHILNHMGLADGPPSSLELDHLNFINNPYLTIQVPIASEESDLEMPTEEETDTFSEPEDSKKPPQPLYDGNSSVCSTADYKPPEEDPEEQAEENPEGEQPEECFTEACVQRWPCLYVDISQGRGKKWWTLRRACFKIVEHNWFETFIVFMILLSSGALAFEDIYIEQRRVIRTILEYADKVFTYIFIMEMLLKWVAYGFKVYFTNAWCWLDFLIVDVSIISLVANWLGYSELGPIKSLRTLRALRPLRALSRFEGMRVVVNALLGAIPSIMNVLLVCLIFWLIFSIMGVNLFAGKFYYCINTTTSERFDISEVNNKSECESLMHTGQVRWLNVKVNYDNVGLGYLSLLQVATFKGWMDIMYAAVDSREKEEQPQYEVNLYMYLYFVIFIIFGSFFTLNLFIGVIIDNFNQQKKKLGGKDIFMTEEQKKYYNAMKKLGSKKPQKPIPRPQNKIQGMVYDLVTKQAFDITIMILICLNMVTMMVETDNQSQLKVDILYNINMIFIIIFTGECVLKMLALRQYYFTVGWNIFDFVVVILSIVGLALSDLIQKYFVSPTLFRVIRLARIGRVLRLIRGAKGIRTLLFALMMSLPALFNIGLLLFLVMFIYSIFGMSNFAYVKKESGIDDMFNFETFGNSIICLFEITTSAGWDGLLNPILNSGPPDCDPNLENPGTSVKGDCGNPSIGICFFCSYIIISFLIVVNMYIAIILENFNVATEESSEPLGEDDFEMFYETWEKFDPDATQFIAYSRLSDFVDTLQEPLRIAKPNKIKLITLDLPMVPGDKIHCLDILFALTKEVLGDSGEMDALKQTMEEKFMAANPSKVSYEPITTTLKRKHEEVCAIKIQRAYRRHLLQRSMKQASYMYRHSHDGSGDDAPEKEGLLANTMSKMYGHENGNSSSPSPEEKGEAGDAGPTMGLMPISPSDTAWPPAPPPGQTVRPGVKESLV
Summary of the method: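 Cloned hSKM1 Na+ channel was expressed in a cultured cell line and recorded by whole-cell patch clamp at 20–25°C, with mammalian Ringer as bath. Peak Na+ current was taken at +10 mV. Test compound was applied at 30 μM. Percent inhibition is mean ± SD from at least three experiments.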

Sequence of KV (Kv1.3), human T cells (P22001 whole entry): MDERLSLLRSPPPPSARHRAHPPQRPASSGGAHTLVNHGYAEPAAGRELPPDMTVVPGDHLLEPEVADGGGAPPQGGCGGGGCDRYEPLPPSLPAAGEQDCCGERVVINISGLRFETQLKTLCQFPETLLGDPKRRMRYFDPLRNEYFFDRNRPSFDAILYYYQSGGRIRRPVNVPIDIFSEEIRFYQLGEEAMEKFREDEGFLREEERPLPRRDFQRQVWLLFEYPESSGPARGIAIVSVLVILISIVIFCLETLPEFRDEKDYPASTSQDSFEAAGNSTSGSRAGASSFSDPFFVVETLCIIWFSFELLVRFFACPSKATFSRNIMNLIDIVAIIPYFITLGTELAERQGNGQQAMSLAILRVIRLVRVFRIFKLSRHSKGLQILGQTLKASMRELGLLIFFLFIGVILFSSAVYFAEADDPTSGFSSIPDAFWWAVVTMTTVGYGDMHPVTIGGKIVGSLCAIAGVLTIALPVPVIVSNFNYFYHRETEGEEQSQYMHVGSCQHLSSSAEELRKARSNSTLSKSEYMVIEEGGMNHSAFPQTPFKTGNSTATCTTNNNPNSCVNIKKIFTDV

Compound: C[C@]12CCC(=O)C=C1CC[C@@H]1[C@@H]2[C@@H](O)C[C@]2(C=O)[C@@H](C(=O)CO)CC[C@@H]12 [Aldosterone]
- inhibition at 60 µM ([1]; read-out: Aldosterone): 12 ± 13%

Compound: C[C@]12CCC(=O)C=C1CC[C@@H]1[C@@H]2[C@@H](O)C[C@@]2(C)[C@H]1CC[C@]2(O)C(=O)CO [Cortisol]
- inhibition at 60 µM ([1]; read-out: Cortisol): 13 ± 4%

Compound: C[C@]12CC[C@H](O)CC1=CC[C@@H]1[C@@H]2CC[C@]2(C)C(=O)CC[C@@H]12 [DHEA]
- inhibition at 60 µM ([1]; read-out: DHEA): 10 ± 6%

Compound: C[C@]12CC[C@@H]3c4ccc(O)cc4CC[C@H]3[C@@H]1CC[C@@H]2O [Estradiol]
- inhibition at 60 µM ([2]; read-out: Estradiol): 8 ± 10%
- inhibition at 60 µM ([1]; read-out: Estradiol): 24 ± 7%

Compound: CC(=O)[C@@]1(O)CC[C@H]2[C@@H]3CCC4=CC(=O)CC[C@]4(C)[C@H]3CC[C@@]21C [OHP, 17α-hydroxy-4-pregnene-3,20-dione]
- inhibition at 60 µM ([1]; read-out: OHP): 12 ± 6%

Compound: CC#C[C@]1(O)CC[C@H]2[C@@H]3CCC4=CC(=O)CCC4=C3[C@@H](c3ccc(N(C)C)cc3)C[C@@]21C [RU 486]
- inhibition at 60 µM ([2]; read-out: RU 486): 55 ± 12%
- inhibition at 60 µM ([1]; read-out: RU 486): 61 ± 15%

Compound: C[C@]12CC[C@H]3[C@@H](CCC4=CC(=O)CC[C@@]43C)[C@@H]1CC[C@@H]2O [Testosterone]
- inhibition at 60 µM ([1]; read-out: Testosterone): 17 ± 12%

Compound: CC(=O)[C@H]1CC[C@H]2[C@@H]3CCC4=CC(=O)CC[C@]4(C)[C@H]3CC[C@]12C [progesterone]
- inhibition at 30 µM (Kv3.1): 53 ± 3%
- % inhibition at 30 μM (Kv1.4): 23 ± 8%
- inhibition at 30 µM (Kv1.3 (cloned)): 44 ± 9%
- inhibition at 60 µM ([2]; read-out: Progesterone): 34 ± 11%
- inhibition at 30 µM (hSKM1): 11 ± 1%
